The values below come from ChEMBL document CHEMBL3997828, “Investigation of orexin-2 selective receptor antagonists: Structural modifications resulting in dual orexin receptor antagonists” (Bioorg Med Chem Lett, 2017).

Series [1] deals with T1, Orexin/Hypocretin receptor type 1 (Homo sapiens, UniProt O43613).
T1 sequence (O43613 whole entry): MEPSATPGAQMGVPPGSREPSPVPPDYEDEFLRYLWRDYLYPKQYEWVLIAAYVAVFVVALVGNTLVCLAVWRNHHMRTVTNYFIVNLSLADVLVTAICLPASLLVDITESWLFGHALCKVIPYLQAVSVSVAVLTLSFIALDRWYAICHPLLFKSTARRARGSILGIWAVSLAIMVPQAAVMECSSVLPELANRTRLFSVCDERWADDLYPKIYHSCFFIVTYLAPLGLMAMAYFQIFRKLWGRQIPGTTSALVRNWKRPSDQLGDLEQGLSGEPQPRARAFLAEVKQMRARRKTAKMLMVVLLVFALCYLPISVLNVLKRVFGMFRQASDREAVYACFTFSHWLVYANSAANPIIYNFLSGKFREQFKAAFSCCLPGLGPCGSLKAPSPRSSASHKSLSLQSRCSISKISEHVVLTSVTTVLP
Description: Displacement of [3H](S)-N-(biphenyl-2-yl)-1-(2-(1-methyl-1H-benzo[d]imidazol-2-ylthio)acetyl)pyrrolidine-2-carboxamide from human OX1R expressed in CHOK1 cell membranes. A digest of the protocol:
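Radioligand competition binding used membranes from CHO-K1 cells overexpressing human OX1R or OX2R. The selectivity ratio is OX1R Ki divided by OX2R Ki.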

Series [2] is described as follows: Solubility of the compound in pH 1.8 SGF at 0.1 mg/ml after 15 mins by reverse-phase chromatography. It counts as physicochemical. The following applies: simulated gastric fluid (SGF). The method in brief: (§1)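 Compound at […] was stirred at 80 rpm in SGF (0.01 N HCl, 0.9 wt.% NaCl, pH 1.8) or FASSIF (3 mM sodium taurocholate, 0.75 mM lecithin, 100 mM NaCl, NaOH/NaH₂PO₄, pH 6.5). It was then centrifuged at 14k rpm for 15 min.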

Series [3] is filed under the species Homo sapiens. The series is described as follows: Selectivity ratio of Ki for human OX1R expressed in CHOK1 cell membranes to Ki for human OX2R expressed in CHOK1 cell membranes. It counts as cell-based. The method in brief: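 Radioligand competition binding used membranes from CHO-K1 cells overexpressing human OX1R or OX2R. […] The selectivity ratio is OX1R Ki divided by OX2R Ki.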

Series [4] in a line: Solubility of the compound in pH 6.5 FASSIF at 0.1 mg/ml after 15 mins by reverse-phase chromatography. To be noted: fasted state simulated intestinal fluid (FaSSIF). The series is classed as physicochemical. The method in brief: as §1
For series [5], the species on record is Homo sapiens. The series is described as follows: Selectivity ratio of IC50 for human OX1R expressed in CHOK1 cells to IC50 for human OX2R expressed in CHOK1 cells by FLIPR assay. The series is classed as cell-based.
A further series concerns the target T2, Orexin receptor type 2 (Homo sapiens, UniProt O43614).
T2 sequence (O43614 whole entry): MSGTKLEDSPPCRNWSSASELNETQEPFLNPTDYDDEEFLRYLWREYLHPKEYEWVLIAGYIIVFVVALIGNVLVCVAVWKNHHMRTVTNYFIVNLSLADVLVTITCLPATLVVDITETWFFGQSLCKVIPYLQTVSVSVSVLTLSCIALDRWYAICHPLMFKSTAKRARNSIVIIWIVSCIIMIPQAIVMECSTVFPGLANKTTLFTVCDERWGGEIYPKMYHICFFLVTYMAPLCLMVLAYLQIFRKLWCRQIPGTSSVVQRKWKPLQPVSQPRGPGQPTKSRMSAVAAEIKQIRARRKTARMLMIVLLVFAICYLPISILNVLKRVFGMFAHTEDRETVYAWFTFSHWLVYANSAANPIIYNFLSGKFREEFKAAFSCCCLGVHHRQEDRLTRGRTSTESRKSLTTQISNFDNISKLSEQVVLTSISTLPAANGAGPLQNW
The series is described as follows: Antagonist activity at human OX2R expressed in CHOK1 cells assessed as reduction in orexin A-induced calcium flux preincubated followed by orexin A addition by FLIPR assays. The series is classed as functional, cell-based.

For series [6], the system named is Mus musculus. The series is described as follows: Sleep promoting activity in mouse assessed as increase in REM sleep at 30 mg/kg, po administered in late active phase for 5 consecutive days by electroencephalogram/electromyogram analysis.
Series [7] concerns OX2R knockout mouse (Mus musculus). Description: Sleep promoting activity in OX2R knockout mouse assessed as increase in NREM sleep at 30 mg/kg, po administered in late active phase for 5 consecutive days by electroencephalogram/electromyogram analysis.
Series [8] relates to Mus musculus. Description: Sleep promoting activity in mouse assessed as increase in NREM sleep at 30 mg/kg, po administered in late active phase for 5 consecutive days by electroencephalogram/electromyogram analysis.
The test system of series [9] is Rattus norvegicus. The series is described as follows: Sleep promoting activity in rat assessed as increase in REM sleep at 0.5 to 3 mg/kg, po administered in mid active phase for 3 consecutive days by electroencephalogram/electromyogram analysis. The series is classed as functional, organism-based. The method in brief: (§2)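 Rats carried implanted radio-telemetry devices for EEG/EMG polysomnography. Oral doses were 0.5 (n=16), 1 (n=14) or 3 mg/kg (n=12) versus vehicle (20% vitamin E TPGS). Dosing was at ZT18:00 (6 h after lights off) on 3 consecutive days in a balanced cross-over. Active wake, NREM and REM time was scored in 30-min bins, and all treatment days were averaged over 24 h.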

For series [10], the system named is Rattus norvegicus. The series is described as follows: Sleep promoting activity in po dosed rat assessed as attenuation of active wake administered in mid active phase for 3 consecutive days measured up to 2 hrs post dose by electroencephalogram/electromyogram analysis. It counts as functional, organism-based. The method in brief: as §2
Series [11] addresses T1, Orexin/Hypocretin receptor type 1. Description: Antagonist activity at human OX1R expressed in CHOK1 cells assessed as reduction in orexin A-induced calcium flux preincubated followed by orexin A addition by FLIPR assays. The series is classed as functional, cell-based.
Series [12] concerns Rattus norvegicus. The series is described as follows: Sleep promoting activity in rat assessed as increase in NREM sleep at 0.5 to 3 mg/kg, po administered in mid active phase for 3 consecutive days by electroencephalogram/electromyogram analysis. The series is classed as functional, organism-based. The method in brief:
as §2

The test system of series [13] is Mus musculus. Description: Sleep promoting activity in mouse assessed as attenuation of active wake at 30 mg/kg, po administered in late active phase for 5 consecutive days measured up to 1.5 hrs post dose by electroencephalogram/electromyogram analysis.
Series [14] has as its system OX2R knockout mouse (Mus musculus). The series is described as follows: Sleep promoting activity in OX2R knockout mouse assessed as attenuation of active wake at 30 mg/kg, po administered in late active phase for 5 consecutive days by electroencephalogram/electromyogram analysis.
Series [15] in a line: Time-dependent inhibition of CYP450 (unknown origin). The series is classed as ADME. The following applies: human.
The target in series [16] is T3, Nuclear receptor subfamily 1 group I member 2 (Homo sapiens, UniProt O75469).
T3 sequence (O75469 whole entry): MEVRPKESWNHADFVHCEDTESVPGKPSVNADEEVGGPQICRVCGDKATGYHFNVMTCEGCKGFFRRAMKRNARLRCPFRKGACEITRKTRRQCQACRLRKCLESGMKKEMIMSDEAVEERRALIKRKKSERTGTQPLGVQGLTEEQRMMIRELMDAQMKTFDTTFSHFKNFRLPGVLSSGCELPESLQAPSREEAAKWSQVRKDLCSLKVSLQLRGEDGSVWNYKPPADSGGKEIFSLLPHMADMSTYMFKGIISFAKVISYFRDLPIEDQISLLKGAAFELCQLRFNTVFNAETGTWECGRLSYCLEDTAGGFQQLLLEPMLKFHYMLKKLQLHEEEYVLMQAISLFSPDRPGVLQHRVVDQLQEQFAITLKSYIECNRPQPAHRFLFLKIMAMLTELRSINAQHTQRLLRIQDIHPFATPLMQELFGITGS
Description: Inhibition of PXR (unknown origin). The series is classed as ADME.

Values after ≈ are worked out from the molar mass of the structure shown. Active and inactive are the calls of the source. The rule behind the calls is not given here. A value given as a limit tells only on which side of the number the result lay.

`C[C@@H]1CC[C@@H](Oc2cc(C#N)ccn2)CN1C(=O)c1ccccc1-c1ncccn1` returned a Ki in series [1] of 0.569 µM. In addition, the results for the solubility at 0.25 h in series [2] and in [4] were 680 µg/mL (≈ 1700 µM) and 660 µg/mL (≈ 1650 µM), respectively. Moreover, the Ratio Ki in the series filed under Homo sapiens [3] was found to be 438. Also, the Ratio IC50 in the series listed under Homo sapiens [5] was 175.
On to `C[C@@H]1CC[C@@H](Oc2cc(C#N)ccn2)CN1C(=O)c1ccccc1-n1nccn1`, for which the results for the IC50 (on Orexin receptor type 2; in series [11]) were 0.009 to 0.013 µM and 3.2 to 3.83 µM, respectively. The result in the series with Mus musculus [6], in the series with Mus musculus [8], with Rattus norvegicus [9], in the series on Rattus norvegicus [12] and in the series with Mus musculus [13] was Active. For the same molecule, the outcome in series [7] and in series [14] was inactive. Besides, the solubility at 0.25 h in series [2] was 13.7 µg/mL (≈ 35.3 µM); in series [4] it was 13.5 µg/mL (≈ 34.8 µM). The Activity entry in the series with Rattus norvegicus [10] was “Dose-dependent effect”. In the series filed under Homo sapiens [3], the Ratio Ki came to 518. For the same molecule, the Ratio IC50 in the series filed under Homo sapiens [5] fell in the range of 295 to 356.
Take `Cc1c(C#N)ccnc1O[C@@H]1CC[C@@H](C)N(C(=O)c2ccccc2N2CCCC2)C1`: the TDI result in [15] is “Active”. The half-inhibitory concentration (IC50) in series [11] came to 3.1 µM. Also, in the series filed under Homo sapiens [3], the Ratio Ki was 232. For the same molecule, the Ratio IC50 in the series listed under Homo sapiens [5] worked out at 107.
With `COc1ccc(C(=O)N2C[C@H](Oc3nccc(C#N)c3C)CC[C@H]2C)c(-n2nccn2)n1`, the “inhibition (INH)” value in [16] is “Active”. Further, the IC50 in series [11] was 5.93 µM. Moreover, the Ratio Ki in the series listed under Homo sapiens [3] turned out to be 1190. In addition, the Ratio IC50 in the series filed under Homo sapiens [5] amounted to 282.
Take `CCOc1ccccc1C(=O)N1C[C@H](Oc2nccc(C#N)c2C)CC[C@H]1C`: the “inhibition (INH)” value in series [16] is on record as “Active”. In addition, the IC50 in series [11] is 2.1 µM. Further, the Ratio Ki in the series filed under Homo sapiens [3] was 849. The Ratio IC50 in the series listed under Homo sapiens [5] worked out at 350.
Consider `COc1ccc(C(=O)N2C[C@H](Oc3nccc(C#N)c3C)CC[C@H]2C)c(C2CC2)n1`, for which the TDI entry in series [15] is “Active”.
`COc1ccc(C(=O)N2C[C@H](Oc3nccc(C#N)c3C)CC[C@H]2C)c(-n2nccn2)c1`: the “inhibition (INH)” value in [16] is given as “Active”.
As for `COc1ccc(C(=O)N2C[C@H](Oc3nccc(C#N)c3C)CC[C@H]2C)c(SC)n1`, the TDI result in series [15] was “Active”. Moreover, the IC50 in series [11] is over 10 µM. In addition, in the series listed under Homo sapiens [3], the Ratio Ki stood at 1260. Besides, the Ratio IC50 in the series listed under Homo sapiens [5] is over 455.
